Active and inactive are the calls of the source. The calls are words filed in the database; no cut-off is given here.
Key:
Toll-like receptor 4 [1] = molecular target: T1, Toll-like receptor 4 (Homo sapiens, UniProt O00206); assay: Inhibition of LPS-induced TLR4 activation (unknown origin) expressed in HEK293 Blue cells compound treated for 30 mins prior LPS treatment measured after 2 to 4 hrs by spectrophotometry; type: cell-based
How it was run: (§1)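 HEK-Blue cells stably transfected with TLR4, MD-2 and CD14 carry a secreted alkaline phosphatase reporter under an NF-κB/AP-1-inducible promoter. TLR4 activation by endotoxin was monitored through secreted alkaline phosphatase.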

Toll-like receptor 4 [2] = molecular target: T1, Toll-like receptor 4; assay: Agonist activity at human TLR4 expressed in HEK293 cells co-transfected with human MD-2/CD14 assessed as receptor signal after 2 to 4 hrs by dual luciferase reporter gene assay; type: cell-based
How it was run: (§2)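 Cells were treated with increasing compound concentrations, with or without LPS stimulation (5 nM). Signal is dual-luciferase, normalized, and representative of three independent experiments.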

[3] = molecular target: T2, Toll-like receptor 4 (Mus musculus) (UniProt Q9QUK6); assay: Agonist activity at mouse TLR4 expressed in HEK293 cells co-transfected with mouse MD-2/CD14 assessed as receptor signal after 2 to 4 hrs by dual luciferase reporter gene assay; type: cell-based; how it was run: as §2
T2 sequence (whole entry): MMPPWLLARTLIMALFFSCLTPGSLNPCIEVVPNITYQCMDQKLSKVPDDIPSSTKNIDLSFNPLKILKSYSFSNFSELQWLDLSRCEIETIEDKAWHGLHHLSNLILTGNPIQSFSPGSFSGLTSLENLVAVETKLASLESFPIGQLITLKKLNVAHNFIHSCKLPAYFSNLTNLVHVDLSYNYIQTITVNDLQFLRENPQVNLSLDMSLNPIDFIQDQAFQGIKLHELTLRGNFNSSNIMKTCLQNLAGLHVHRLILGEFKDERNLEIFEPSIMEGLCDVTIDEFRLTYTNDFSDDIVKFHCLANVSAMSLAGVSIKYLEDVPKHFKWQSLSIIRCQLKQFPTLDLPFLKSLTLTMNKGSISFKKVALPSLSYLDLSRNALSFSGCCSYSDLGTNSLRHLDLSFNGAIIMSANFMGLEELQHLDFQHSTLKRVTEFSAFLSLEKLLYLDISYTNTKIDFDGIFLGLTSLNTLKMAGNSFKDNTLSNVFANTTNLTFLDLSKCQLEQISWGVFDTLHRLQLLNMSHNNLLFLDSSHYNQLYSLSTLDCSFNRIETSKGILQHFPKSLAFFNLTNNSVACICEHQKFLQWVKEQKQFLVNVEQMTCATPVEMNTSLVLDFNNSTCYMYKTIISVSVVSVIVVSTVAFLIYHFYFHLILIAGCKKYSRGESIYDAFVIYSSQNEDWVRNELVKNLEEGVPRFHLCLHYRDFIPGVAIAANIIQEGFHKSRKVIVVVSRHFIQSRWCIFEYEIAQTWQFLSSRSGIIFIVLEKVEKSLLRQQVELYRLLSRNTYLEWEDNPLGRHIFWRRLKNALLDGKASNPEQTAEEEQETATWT

Toll-like receptor 4 [4] = molecular target: T1, Toll-like receptor 4; assay: Antagonist activity at human TLR4 expressed in HEK293 cells co-transfected with human MD-2/CD14 assessed as inhibition of LPS-stimulated receptor signal after 2 to 4 hrs by dual luciferase reporter gene assay; type: cell-based; how it was run: as §2
[5] = molecular target: T2, Toll-like receptor 4 (Mus musculus); assay: (§3) Antagonist activity at mouse TLR4 expressed in HEK293 cells co-transfected with mouse MD-2/CD14 assessed as inhibition of LPS-stimulated receptor signal after 2 to 4 hrs by dual luciferase reporter gene assay; type: cell-based; how it was run: as §2
Toll-like receptor 4 [6] = molecular target: T1, Toll-like receptor 4; assay: Agonist activity at TLR4 (unknown origin) expressed in HEK293 Blue cells measured after 2 to 4 hrs by spectrophotometry; type: cell-based; how it was run: as §1
HEK293 = assay: Cytotoxicity against HEK-Blue cells after 3 hrs by MTT assay; type: cell-based; settings: human, hek293, 3 h
Toll-like receptor 4 [7] = molecular target: T3, Toll-like receptor 4 (Mus musculus, UniProt Q9QUK6); assay: as §3; type: cell-based; how it was run: as §2
T3 sequence (Q9QUK6 whole entry): T2 sequence (whole entry)

[8] = molecular target: T2, Toll-like receptor 4 (Mus musculus); assay: Antagonist activity at mouse TLR4 in mouse BMDM cells assessed as inhibition of LPS-stimulated IL-6 production compound treated for 1 hr before LPS challenge by ELISA; type: cell-based
How it was run: (§4)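 Bone marrow-derived murine macrophages in RPMI with 10% FBS were pretreated with compound (0–2 µM), and LPS was added 1 hour later. After overnight incubation, IL-6 and TNF-α in the medium were measured by ELISA. Cells not given LPS served as negative controls.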

[9] = molecular target: T2, Toll-like receptor 4 (Mus musculus); assay: Antagonist activity at mouse TLR4 in mouse BMDM cells assessed as inhibition of LPS-stimulated TNFalpha production compound treated for 1 hr before LPS challenge by ELISA; type: cell-based; how it was run: as §4
[10] = Amphiphilicity of the compound assessed as critical micelle concentration by spectrofluorophotometry; type: physicochemical
How it was run: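 The CMC in aqueous solution was determined from the polarity-dependent change in the fluorescence spectrum of pyrene as it partitions into micelles formed by the compound.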

[11] = molecular target: T2, Toll-like receptor 4 (Mus musculus); assay: Activation of mouse TLR4 in mouse BMDM cells by ELISA; type: cell-based
Toll-like receptor 4 [12] = molecular target: T1, Toll-like receptor 4; assay: Agonist activity at TLR4 (unknown origin) expressed in HEK293 Blue cells measured after 2 to 4 hrs by spectrophotometry
[13] = molecular target: T2, Toll-like receptor 4 (Mus musculus); assay: Antagonist activity at mouse TLR4 in mouse BMDM cells assessed as inhibition of LPS-stimulated IL-6 production at 1 to 2 uM for 1 hr before LPS treatment by ELISA; type: cell-based; how it was run: as §4
[14] = molecular target: T2, Toll-like receptor 4 (Mus musculus); assay: Antagonist activity at mouse TLR4 in mouse BMDM cells assessed as inhibition of LPS-stimulated TNFalpha production at 1 to 2 uM for 1 hr before LPS treatment by ELISA; type: cell-based; how it was run: as §4
[15] = molecular target: T2, Toll-like receptor 4 (Mus musculus); assay: Antagonist activity at mouse TLR4 in mouse BMDM cells assessed as inhibition of LPS-stimulated IL-6 production at 0.1 to 0.5 uM for 1 hr before LPS treatment by ELISA; type: cell-based; how it was run: as §4
[16] = molecular target: T2, Toll-like receptor 4 (Mus musculus); assay: Antagonist activity at mouse TLR4 in mouse BMDM cells assessed as inhibition of LPS-stimulated TNFalpha production at 0.1 to 0.5 uM for 1 hr before LPS treatment by ELISA; type: cell-based; how it was run: as §4
Mus musculus = assay: Immunosuppressive C57/B16 mouse assessed as inhibition of LPS-induced immune activation measured as TNFalpha secretion at 2 x 10^-7 mol, ip 1 hr prior LPS challenge by ELISA; type: functional, organism-based
How it was run: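 C57/Bl6 mice were given compound i.p. at 2·10^-7 mol/mouse, then LPS i.p. (1·10^-9 mol/mouse) 1 hour later. Sera were collected three hours after LPS and serum TNF-α concentration was determined.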

T1 sequence (O00206 whole entry): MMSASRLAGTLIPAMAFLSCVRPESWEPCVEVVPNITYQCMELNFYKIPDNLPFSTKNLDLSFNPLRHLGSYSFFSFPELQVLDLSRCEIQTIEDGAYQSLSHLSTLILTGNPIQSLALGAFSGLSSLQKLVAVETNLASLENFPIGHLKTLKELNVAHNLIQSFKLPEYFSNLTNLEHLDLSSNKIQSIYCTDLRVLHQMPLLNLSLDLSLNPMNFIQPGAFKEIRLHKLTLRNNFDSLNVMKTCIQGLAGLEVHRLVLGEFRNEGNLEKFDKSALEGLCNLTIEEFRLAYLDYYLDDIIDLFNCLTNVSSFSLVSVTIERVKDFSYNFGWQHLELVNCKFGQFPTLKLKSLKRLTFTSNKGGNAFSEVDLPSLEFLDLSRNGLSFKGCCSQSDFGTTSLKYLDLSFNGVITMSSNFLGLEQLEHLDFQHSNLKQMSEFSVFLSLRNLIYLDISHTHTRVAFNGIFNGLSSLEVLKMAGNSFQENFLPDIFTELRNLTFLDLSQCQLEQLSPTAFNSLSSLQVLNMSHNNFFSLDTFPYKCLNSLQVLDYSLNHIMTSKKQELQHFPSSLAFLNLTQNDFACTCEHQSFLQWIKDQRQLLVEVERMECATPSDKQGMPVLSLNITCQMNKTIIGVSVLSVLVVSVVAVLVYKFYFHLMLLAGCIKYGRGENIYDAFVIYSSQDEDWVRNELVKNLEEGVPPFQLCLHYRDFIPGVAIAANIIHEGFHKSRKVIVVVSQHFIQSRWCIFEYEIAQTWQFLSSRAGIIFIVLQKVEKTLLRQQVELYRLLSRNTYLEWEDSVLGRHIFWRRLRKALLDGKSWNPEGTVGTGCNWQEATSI

inhibition (Toll-like receptor 4 [1])	Activity (Toll-like receptor 4 [2])	Activity [3]	Activity (Toll-like receptor 4 [4])	Activity [5]	IC50 (Toll-like receptor 4 [1]) [nM]	Activity (Toll-like receptor 4 [6])	IC50 (Toll-like receptor 4 [4]) [nM]	inhibition (Toll-like receptor 4 [4])	inhibition [5]	IC50 (Toll-like receptor 4 [7]) [nM]	CMC [10] [µM]	Activity (Toll-like receptor 4 [12])	SMILES	Activity (HEK293)	further results
inactive	inactive	inactive	inactive	inactive									CCCCCCCCCCCCCCO[C@@H]1[C@H](OCCCCCCCCCCCCCC)[C@@H](O[C@H]2O[C@H](CSCCN)[C@@H](OCCCCCCCCCCCCCC)[C@H](OCCCCCCCCCCCCCC)[C@H]2OCCCCCCCCCCCCCC)O[C@H](CSCCN)[C@H]1OCCCCCCCCCCCCCC		
inactive	inactive	inactive	inactive	inactive									CCCCCCO[C@@H]1[C@H](OCCCCCC)[C@@H](O[C@H]2O[C@H](CSCCN)[C@@H](OCCCCCC)[C@H](OCCCCCC)[C@H]2OCCCCCC)O[C@H](CSCCN)[C@H]1OCCCCCC		
Dose-dependent effect	inactive	inactive			3700	inactive	3900	Dose-dependent effect	Dose-dependent effect	3300	59.7	inactive	CCCCCC(=O)O[C@@H]1[C@@H](OC(=O)CCCCC)[C@@H](OC)O[C@H](CSCCNC(=S)NCCN(CCN)CCN)[C@H]1OC(=O)CCCCC.Cl	Non-toxic	inhibition [8]: inactive; inhibition [9]: inactive; Activity [11]: inactive
Dose-dependent effect	inactive	inactive			1300	inactive	1400	Dose-dependent effect	Dose-dependent effect	800	97.7	inactive	CCCCCC(=O)O[C@@H]1[C@H](OC(=O)CCCCC)[C@@H](O[C@H]2O[C@H](CSCCN)[C@@H](OC(=O)CCCCC)[C@H](OC(=O)CCCCC)[C@H]2OC(=O)CCCCC)O[C@H](CSCCN)[C@H]1OC(=O)CCCCC	Non-toxic	inhibition [8]: inactive; inhibition [9]: inactive; Activity [11]: inactive
Dose-dependent effect	inactive	inactive			5000	inactive	600	Dose-dependent effect	Dose-dependent effect	600	10.9	inactive	CCCCCC(=O)O[C@@H]1[C@H](OC(=O)CCCCC)[C@@H](O[C@H]2O[C@H](Cn3cc(CNC(=S)NCCN)nn3)[C@@H](OC(=O)CCCCC)[C@H](OC(=O)CCCCC)[C@H]2OC(=O)CCCCC)O[C@H](Cn2cc(CNC(=S)NCCN)nn2)[C@H]1OC(=O)CCCCC	Non-toxic	
inactive	inactive	inactive	inactive	inactive									CCCCCCCCCCCCCCO[C@H]1[C@@H](OC)O[C@H](CSCCN)[C@@H](O)[C@@H]1OCCCCCCCCCCCCCC		
Dose-dependent effect	inactive	inactive			600	inactive	200	Dose-dependent effect	Dose-dependent effect	200	350	inactive	CCCCCC(=O)O[C@@H]1[C@H](OC(=O)CCCCC)[C@@H](O[C@H]2O[C@H](Cn3cc(CN(CCN)CCN)nn3)[C@@H](OC(=O)CCCCC)[C@H](OC(=O)CCCCC)[C@H]2OC(=O)CCCCC)O[C@H](Cn2cc(CN(CCN)CCN)nn2)[C@H]1OC(=O)CCCCC	Non-toxic	inhibition [13]: Dose-dependent effect; inhibition [14]: Dose-dependent effect; inhibition [15]: inactive; inhibition [16]: inactive; inhibition (Mus musculus): Active
inactive	inactive	inactive	inactive	inactive									CCCCCCO[C@H]1[C@@H](OC)O[C@H](CSCCN)[C@@H](O)[C@@H]1OCCCCCC		
inactive	inactive	inactive	inactive	inactive									CCCCCC(=O)O[C@@H]1[C@@H](OC(=O)CCCCC)[C@@H](OC)O[C@H](Cn2cc(CN(CCNC(=S)NCCN)CCNC(=S)NCCN)nn2)[C@H]1OC(=O)CCCCC		
inactive	inactive	inactive	inactive	inactive									CCCCCCO[C@@H]1[C@@H](OCCCCCC)[C@@H](OC)O[C@H](CN)[C@H]1OCCCCCC		

From ChEMBL document CHEMBL3352094, “Trehalose- and glucose-derived glycoamphiphiles: small-molecule and nanoparticle Toll-like receptor 4 (TLR4) modulators” (J Med Chem, 2014)
